Measured values: ChEMBL document CHEMBL4177556, “Novel 5-HT7R antagonists, arylsulfonamide derivatives of (aryloxy)propyl piperidines: Add-on effect to the antidepressant activity of SSRI and DRI, and pro-cognitive profile” (Bioorg Med Chem, 2017)
Activity calls are given as the source filed them.

Tests used:
Mus musculus [1] = experiment: Antidepressant-like activity in Swiss albino mouse assessed as decrease in immobility time at 0.625 to 2.5 mg/kg measured during last 4 mins of 6 mins test by forced swim test relative to control; format: functional; parameters: scale not given: the % may be the effect or the level left
Summary of the method: (§1)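 Porsolt swim test in male Swiss albino mice (22–26 g), 7–10 per dose, each used once, run 09:00–14:00 by a blinded observer. Drugs in distilled water, i.p. at 10 ml/kg: escitalopram 30 min before test, others 60 min. Immobility scored during the last 4 min of a 6 min swim at 23–25 °C. One-way ANOVA with Bonferroni vs vehicle.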

Mus musculus [2] = experiment: Antidepressant-like activity in C57BL/6J mouse assessed as increase in number of fight episodes at 0.625 to 1.25 mg/kg measured during 6 mins session by tail suspension test; format: functional, organism-based
Summary of the method: (§2)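 Male C57BL/6J mice (22–26 g), 7–9 per group. Compound in distilled water, i.p. at 10 ml/kg, 60 min before test. Mice suspended by tail from a strain-gauge hook for 6 min. Struggling episodes, average event force and immobility (force below 0.20 N threshold) recorded automatically. One-way ANOVA with Bonferroni; mean ± SEM.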

[3] = molecular target: Sodium-dependent noradrenaline transporter (Homo sapiens) (UniProt P23975); experiment: Displacement of [3H]nisoxetine from recombinant human NET at 1 uM after 120 mins by scintillation counting analysis relative to control
Summary of the method: (§3)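 Transporter and α1-adrenergic binding run externally by Eurofins Cerep using their standard protocols. Reported as % inhibition of control specific binding.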

[4] = molecular target: 5-hydroxytryptamine receptor 2A (Homo sapiens, UniProt P28223); experiment: Displacement of [3H]-Ketanserin from human 5-HT2A receptor expressed in HEK293 or CHO-K1 cells after 1 hr by microbeta counting analysis; format: cell-based
Summary of the method: (§4)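 Membranes from stably transfected HEK293 or CHO-K1 cells, homogenized, centrifuged twice at 35,000g, with 15 min at 37 °C in between. Receptor-specific Tris-HCl buffers with MgCl2, plus EDTA, pargyline or ascorbate as applicable. Incubated 1 h at 37 °C (5-HT1A at room temperature), filtered, and bound radioactivity counted.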

Mus musculus [5] = experiment: Toxicity in mouse assessed as effect on spontaneous locomotory activity at 0.312 to 2.5 mg/kg, ip administered 60 mins prior to testing measured for 6 mins; format: organism-based; settings: in vivo, 0.1 h
Summary of the method: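 Swiss albino or C57BL/6J mice habituated 30 min in activity cages. Ambulation counted from 2–6 min (matching the swim test) or over 6 min (matching the tail suspension test) with an infrared multi-channel activity monitor. Dosing i.p. as for the behavioral tests.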

[6] = molecular target: Sodium-dependent serotonin transporter (Homo sapiens) (UniProt P31645); experiment: Displacement of [3H]imipramine from recombinant human SERT at 1 uM after 60 mins by scintillation counting analysis relative to control; summary of the method: as §3
[7] = molecular target: 5-hydroxytryptamine receptor 6 (Homo sapiens, UniProt P50406); experiment: Displacement of [3H]-LSD from human 5-HT6 receptor expressed in HEK293 or CHO-K1 cells after 1 hr by microbeta counting analysis; format: cell-based; summary of the method: as §4
[8] = molecular target: T1, 5-hydroxytryptamine receptor 1A (Homo sapiens, UniProt P08908); experiment: Displacement of [3H]-8-OH-DPAT from human 5-HT1A receptor expressed in HEK293 or CHO-K1 cells after 1 hr by microbeta counting analysis; format: cell-based; summary of the method: as §4
T1 sequence (P08908 whole entry): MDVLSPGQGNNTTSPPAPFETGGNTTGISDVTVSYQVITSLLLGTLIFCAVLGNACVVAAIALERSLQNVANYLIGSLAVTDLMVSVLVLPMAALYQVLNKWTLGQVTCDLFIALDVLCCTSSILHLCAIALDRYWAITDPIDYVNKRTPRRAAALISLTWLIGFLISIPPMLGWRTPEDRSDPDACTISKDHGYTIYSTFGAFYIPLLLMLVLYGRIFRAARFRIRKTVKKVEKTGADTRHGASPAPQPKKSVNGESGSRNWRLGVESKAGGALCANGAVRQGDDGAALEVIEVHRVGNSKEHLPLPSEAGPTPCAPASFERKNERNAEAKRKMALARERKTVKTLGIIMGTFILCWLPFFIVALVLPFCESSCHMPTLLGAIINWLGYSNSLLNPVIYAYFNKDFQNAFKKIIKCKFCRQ

Mus musculus [9] = experiment: Antidepressant-like activity in Swiss albino mouse assessed as decrease in immobility time at 0.312 mg/kg cotreated with 0.625 mg/kg of escitalopram measured during last 4 mins of 6 mins test by forced swim test relative to control; format: functional; parameters: scale not given: the % may be the effect or the level left
Summary of the method: (§5)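 Male Swiss albino mice, 7–10 per group. Test compound (i.p., 60 min pre-test) co-given with reboxetine or bupropion (60 min) or escitalopram (30 min), all in distilled water at 10 ml/kg. Placed in a water cylinder (10 cm water, 23–25 °C) for 6 min; immobility scored over the last 4 min by a blinded observer. Two-way ANOVA with Bonferroni.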

Mus musculus [10] = experiment: Antidepressant-like activity in C57BL/6J mouse assessed as increase in force of fights at 2.5 mg/kg measured during 6 mins session by tail suspension test; format: functional, organism-based; summary of the method: as §2
Mus musculus [11] = experiment: Antidepressant-like activity in C57BL/6J mouse assessed as decrease in immobility time at 2.5 mg/kg measured during 6 mins session by tail suspension test; format: functional, organism-based; summary of the method: as §2
Rattus norvegicus = experiment: Cognitive enhancement effect in Sprague-Dawley rat memory impairment model assessed as reversal of natural forgetting impairment administered ip 30 mins prior to test measured after 24 hrs by novel object recognition test; format: functional, organism-based
Summary of the method: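 Male Sprague–Dawley rats (about 250 g), handled and acclimatized. Habituated to an open field arena (25 lx) for 5 min, 24 h before testing. Two 3-min trials (T1, T2) separated by a 24 h inter-trial interval. Drug given i.p. 30 min before T1. Object exploration video-tracked; discrimination index = (EB−EA)/(EA+EB).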

Homo sapiens = species: Homo sapiens; experiment: Selectivity ratio of Ki for human 5-HT1A receptor to Ki for human 5-HT7b receptor
Mus musculus [12] = experiment: Antidepressant-like activity in Swiss albino mouse assessed as decrease in immobility time at 0.312 mg/kg cotreated with 1.25 mg/kg of bupropion measured during last 4 mins of 6 mins test by forced swim test; format: functional, organism-based; summary of the method: as §5
Mus musculus [13] = experiment: Antidepressant-like activity in C57BL/6J mouse assessed as decrease in immobility time at 1.25 mg/kg measured during 6 mins session by tail suspension test; format: functional, organism-based; summary of the method: as §2
[14] = molecular target: Sodium-dependent dopamine transporter (Homo sapiens) (UniProt Q01959); experiment: Displacement of [3H]BTCP from recombinant human DAT at 1 uM after 120 mins by scintillation counting analysis relative to control; summary of the method: as §3
[15] = molecular target: Adrenergic receptor alpha-1 (Homo sapiens) (UniProt P35348+P25100+P35368); experiment: Binding affinity to alpha1-adrenergic receptor (unknown origin) at 1 uM relative to control; format: protein assay; summary of the method: as §3
[16] = molecular target: T2, 5-hydroxytryptamine receptor 7 (Homo sapiens, UniProt P34969); experiment: Antagonist activity at human 5-HT7b receptor expressed in HEK293 cells assessed as inhibition of 5-CT induced cAMP accumulation after 30 mins by LANCE based TR-FRET assay; format: functional, cell-based
Summary of the method: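 Stable 5-HT7 HEK293 cells in DMEM with 10% dialysed FBS and G418, harvested at 90% confluence, washed in warm PBS, and resuspended in HBSS/5 mM HEPES/0.5 mM IBMX/0.1% BSA. Compound incubated with cells for 30 min at room temperature against 5-CT (10 nM). Cells lysed with Eu-cAMP/ULight-anti-cAMP for 1 h at room temperature, then LANCE cAMP read-out. Triplicate at 8 concentrations.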

[17] = molecular target: T2, 5-hydroxytryptamine receptor 7; experiment: Displacement of [3H]-5-CT from human 5-HT7b receptor expressed in HEK293 cells after 1 hr by microbeta counting analysis; format: cell-based; summary of the method: as §4
D(2) dopamine receptor = D(2) dopamine receptor (Homo sapiens, UniProt P14416); experiment: Displacement of [3H]-Raclopride from human dopamine D2L receptor expressed in HEK293 or CHO-K1 cells after 1 hr by microbeta counting analysis; format: cell-based; summary of the method: as §4
Mus musculus [18] = experiment: Antidepressant-like activity in C57BL/6J mouse assessed as increase in average force of fights at 20 mg/kg measured during 6 mins session by tail suspension test; format: functional, organism-based
Summary of the method: (§6)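 C57BL/6J male mice (22–26 g), 7–9 per group. Escitalopram in distilled water, i.p. at 10 ml/kg, 30 min before test. Tail suspension on a strain gauge for 6 min, scoring fight force, episode count and immobility below a 0.20 N threshold. One-way ANOVA with Bonferroni.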

Mus musculus [19] = experiment: Antidepressant-like activity in C57BL/6J mouse assessed as decrease in immobility time at 5 to 20 mg/kg measured during 6 mins session by tail suspension test; format: functional, organism-based; summary of the method: as §6
Mus musculus [20] = experiment: Antidepressant-like activity in Swiss albino mouse assessed as decrease in immobility time at 1.25 mg/kg measured during last 4 mins of 6 mins test by forced swim test relative to control; format: functional; parameters: scale not given: the % may be the effect or the level left; summary of the method: as §1
Mus musculus [21] = experiment: Antidepressant-like activity in Swiss albino mouse assessed as decrease in immobility time at 0.625 mg/kg measured during last 4 mins of 6 mins test by forced swim test; format: functional, organism-based; summary of the method: as §1
Mus musculus [22] = experiment: Antidepressant-like activity in Swiss albino mouse assessed as decrease in immobility time at 2.5 mg/kg measured during last 4 mins of 6 mins test by forced swim test relative to control; format: functional; parameters: scale not given: the % may be the effect or the level left; summary of the method: as §1

T2 sequence (P34969 whole entry): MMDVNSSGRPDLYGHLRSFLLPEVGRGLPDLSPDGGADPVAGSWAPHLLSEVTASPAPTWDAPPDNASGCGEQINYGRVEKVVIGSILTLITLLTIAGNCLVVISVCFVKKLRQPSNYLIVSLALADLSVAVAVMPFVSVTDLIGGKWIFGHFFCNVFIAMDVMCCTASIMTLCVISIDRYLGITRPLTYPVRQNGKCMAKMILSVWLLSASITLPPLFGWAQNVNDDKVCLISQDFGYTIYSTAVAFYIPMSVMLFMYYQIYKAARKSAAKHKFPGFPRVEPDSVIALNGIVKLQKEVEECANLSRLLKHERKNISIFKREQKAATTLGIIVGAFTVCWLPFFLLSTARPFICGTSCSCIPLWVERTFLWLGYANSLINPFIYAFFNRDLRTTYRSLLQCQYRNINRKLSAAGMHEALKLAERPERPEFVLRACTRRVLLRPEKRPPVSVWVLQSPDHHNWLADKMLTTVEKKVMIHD
Chain of Sodium-dependent serotonin transporter (Homo sapiens) (P31645 whole entry, looked up): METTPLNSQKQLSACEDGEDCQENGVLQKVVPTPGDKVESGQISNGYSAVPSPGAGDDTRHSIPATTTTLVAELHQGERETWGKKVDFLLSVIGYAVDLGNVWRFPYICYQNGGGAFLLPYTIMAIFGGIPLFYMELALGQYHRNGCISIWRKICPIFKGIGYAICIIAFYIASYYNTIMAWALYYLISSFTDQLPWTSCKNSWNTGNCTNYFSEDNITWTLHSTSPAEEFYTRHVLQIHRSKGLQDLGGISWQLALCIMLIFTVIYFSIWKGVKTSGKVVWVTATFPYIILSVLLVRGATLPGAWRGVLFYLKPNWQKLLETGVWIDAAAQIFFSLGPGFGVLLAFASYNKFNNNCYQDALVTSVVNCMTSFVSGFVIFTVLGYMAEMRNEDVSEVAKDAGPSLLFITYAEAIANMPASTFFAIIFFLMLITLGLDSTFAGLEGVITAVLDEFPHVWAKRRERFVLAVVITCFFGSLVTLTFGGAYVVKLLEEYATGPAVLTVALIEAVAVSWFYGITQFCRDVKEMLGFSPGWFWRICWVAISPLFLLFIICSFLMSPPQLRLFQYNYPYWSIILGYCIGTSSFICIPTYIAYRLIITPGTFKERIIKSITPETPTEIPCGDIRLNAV
Chain of 5-hydroxytryptamine receptor 6 (P50406 whole entry): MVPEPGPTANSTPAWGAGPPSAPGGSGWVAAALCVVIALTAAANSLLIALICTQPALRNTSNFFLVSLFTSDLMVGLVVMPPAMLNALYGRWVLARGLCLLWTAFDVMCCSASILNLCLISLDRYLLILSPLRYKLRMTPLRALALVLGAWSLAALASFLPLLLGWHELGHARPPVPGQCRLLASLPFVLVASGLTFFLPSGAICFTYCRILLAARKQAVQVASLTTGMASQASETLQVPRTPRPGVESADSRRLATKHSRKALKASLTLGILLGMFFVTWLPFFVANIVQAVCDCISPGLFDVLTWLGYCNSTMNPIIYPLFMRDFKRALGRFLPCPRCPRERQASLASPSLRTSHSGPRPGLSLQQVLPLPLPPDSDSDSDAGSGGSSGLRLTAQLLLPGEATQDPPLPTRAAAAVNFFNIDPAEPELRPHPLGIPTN
Chain of Sodium-dependent noradrenaline transporter (Homo sapiens) (P23975 whole entry): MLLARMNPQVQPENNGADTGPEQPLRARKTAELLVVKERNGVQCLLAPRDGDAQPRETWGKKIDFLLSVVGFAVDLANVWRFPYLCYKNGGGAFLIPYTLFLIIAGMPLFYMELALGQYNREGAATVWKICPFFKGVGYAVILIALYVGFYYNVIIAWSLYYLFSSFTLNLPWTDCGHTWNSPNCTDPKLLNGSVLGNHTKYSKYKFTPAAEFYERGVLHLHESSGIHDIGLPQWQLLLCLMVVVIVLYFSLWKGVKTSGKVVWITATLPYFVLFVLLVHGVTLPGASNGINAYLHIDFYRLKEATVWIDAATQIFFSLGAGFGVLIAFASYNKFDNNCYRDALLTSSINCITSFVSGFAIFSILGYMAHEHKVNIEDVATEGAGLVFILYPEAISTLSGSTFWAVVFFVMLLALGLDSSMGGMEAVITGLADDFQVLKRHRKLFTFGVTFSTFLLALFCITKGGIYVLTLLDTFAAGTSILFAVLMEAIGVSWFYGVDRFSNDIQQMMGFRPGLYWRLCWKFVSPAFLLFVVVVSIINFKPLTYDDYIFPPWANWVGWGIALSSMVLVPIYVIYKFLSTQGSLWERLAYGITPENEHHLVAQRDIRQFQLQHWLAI
Chain of D(2) dopamine receptor (P14416 whole entry): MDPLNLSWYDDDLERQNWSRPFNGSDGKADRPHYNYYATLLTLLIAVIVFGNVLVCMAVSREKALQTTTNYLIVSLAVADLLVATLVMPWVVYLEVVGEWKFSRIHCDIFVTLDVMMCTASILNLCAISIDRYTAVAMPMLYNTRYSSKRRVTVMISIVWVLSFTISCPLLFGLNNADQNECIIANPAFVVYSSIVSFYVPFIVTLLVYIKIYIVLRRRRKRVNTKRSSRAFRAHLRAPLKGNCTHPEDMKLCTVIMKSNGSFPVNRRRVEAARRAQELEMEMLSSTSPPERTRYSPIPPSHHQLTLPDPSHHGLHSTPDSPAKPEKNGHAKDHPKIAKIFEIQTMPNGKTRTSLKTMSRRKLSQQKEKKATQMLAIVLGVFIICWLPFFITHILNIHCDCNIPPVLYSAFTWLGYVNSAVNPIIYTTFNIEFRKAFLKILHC
Chain of Sodium-dependent dopamine transporter (Homo sapiens) (Q01959 whole entry): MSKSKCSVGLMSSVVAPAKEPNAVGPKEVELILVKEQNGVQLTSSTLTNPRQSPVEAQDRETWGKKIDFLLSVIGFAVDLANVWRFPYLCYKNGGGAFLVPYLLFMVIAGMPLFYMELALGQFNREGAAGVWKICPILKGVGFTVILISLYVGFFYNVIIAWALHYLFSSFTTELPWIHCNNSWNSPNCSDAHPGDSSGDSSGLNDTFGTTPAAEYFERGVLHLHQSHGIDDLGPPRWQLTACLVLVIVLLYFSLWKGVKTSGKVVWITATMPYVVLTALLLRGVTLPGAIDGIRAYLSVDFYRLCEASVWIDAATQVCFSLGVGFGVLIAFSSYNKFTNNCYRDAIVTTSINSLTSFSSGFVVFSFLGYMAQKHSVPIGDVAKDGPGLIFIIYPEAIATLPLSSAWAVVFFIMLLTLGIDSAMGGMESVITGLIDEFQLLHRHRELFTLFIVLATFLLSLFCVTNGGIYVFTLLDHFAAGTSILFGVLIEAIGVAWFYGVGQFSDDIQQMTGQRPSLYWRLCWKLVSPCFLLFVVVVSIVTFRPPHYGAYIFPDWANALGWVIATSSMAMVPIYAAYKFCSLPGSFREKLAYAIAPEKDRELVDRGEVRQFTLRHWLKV
Chain of 5-hydroxytryptamine receptor 2A (P28223 whole entry): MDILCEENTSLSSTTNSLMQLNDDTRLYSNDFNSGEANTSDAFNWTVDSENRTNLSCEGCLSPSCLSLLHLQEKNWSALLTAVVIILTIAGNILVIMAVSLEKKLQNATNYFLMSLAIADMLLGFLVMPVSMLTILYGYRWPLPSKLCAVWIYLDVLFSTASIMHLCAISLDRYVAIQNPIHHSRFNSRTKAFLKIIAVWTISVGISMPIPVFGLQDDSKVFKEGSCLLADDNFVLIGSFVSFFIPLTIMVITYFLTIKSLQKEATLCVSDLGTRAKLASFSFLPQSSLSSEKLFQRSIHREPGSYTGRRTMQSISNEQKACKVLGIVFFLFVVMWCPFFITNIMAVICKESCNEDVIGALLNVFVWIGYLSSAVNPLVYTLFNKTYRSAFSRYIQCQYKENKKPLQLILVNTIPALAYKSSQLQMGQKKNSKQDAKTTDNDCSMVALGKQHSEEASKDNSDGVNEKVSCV

For `O=S(=O)(NC1CCN(CC(O)COc2ccccc2-c2ccccc2)CC1)c1cccc(Cl)c1` (stereo not given), the Activity (Mus musculus [1]) was 28 - 46%, the Activity (Mus musculus [2]) was “Active” and the Activity [3] was < 40%. The Ki [4] was 2110 nM, the Activity (Mus musculus [5]) was “Non-Toxic” and the Activity [6] was < 40%. It also gave a Ki [7] of 295 nM, a Ki [8] of 1330 nM and an Activity (Mus musculus [9]) of 25.4%. For the same compound, the Activity (Mus musculus [10]) was “Active”, the Activity (Mus musculus [11]) was “Active” and the Activity (Rattus norvegicus) was “Dose-dependent effect”. For the same compound, the Ratio Ki (Homo sapiens) was 40, the Activity (Mus musculus [12]) was “Active” and the Activity (Mus musculus [13]) was “Active”. The Activity [14] was < 40%, the Activity [15] was < 10% and the Kb [16] was 25 nM. For the same compound, the Ki [17] was 33 nM and the Ki (D(2) dopamine receptor) was 343 nM.

With `O=S(=O)(NC1CCN(CCCOc2ccccc2-c2ccccc2)CC1)c1ccc(F)cc1` the Ki [8] was 1840 nM, the Ratio Ki (Homo sapiens) was 32 and the Ki [17] was 58 nM.

With `CN(C)CCC[C@@]1(c2ccc(F)cc2)OCc2cc(C#N)ccc21` [ESCITALOPRAM] the Activity (Mus musculus [18]) was “Active”, the Activity (Mus musculus [19]) was “Active” and the Activity (Mus musculus [20]) was 27%. For the same compound, the Activity (Mus musculus [21]) was “inactive” and the Activity (Mus musculus [22]) was 34%.

With `O=S(=O)(NC1CCN(CCCOc2ccccc2-c2ccccc2)CC1)c1cccc(Cl)c1` the Ki [8] was 1630 nM, the Ratio Ki (Homo sapiens) was 31 and the Ki [17] was 52 nM.

`CC(C)c1ccccc1OCC(O)CN1CCC(NS(=O)(=O)c2ccc(F)cc2)CC1` (stereo not given) gave a Ki [8] of 506 nM, a Ratio Ki (Homo sapiens) of 5 and a Ki [17] of 104 nM.

With `CC(C)c1ccccc1OCC(C)N1CCC(NS(=O)(=O)c2cccc(F)c2)CC1` (stereo not given) the Ki [8] was 962 nM, the Ratio Ki (Homo sapiens) was 6 and the Ki [17] was 170 nM.

With `O=S(=O)(NC1CCN(CC(O)COc2ccccc2-c2ccccc2)CC1)c1ccc(F)cc1` (stereo not given) the Ki [8] was 1320 nM, the Ratio Ki (Homo sapiens) was 22 and the Ki [17] was 59 nM.
